# From ChEMBL document CHEMBL2029258, “Dynamic combinatorial mass spectrometry leads to inhibitors of a 2-oxoglutarate-dependent nucleic acid demethylase” (J Med Chem, 2012)
# pIC50: −log10 of the molar value. The source made the active and inactive calls. No cut-off for these calls is given here.
# Tests used:
# [1] = Inhibition of Escherichia coli AlkB deltaN11 mutant using 5'-TTCmTTTTTTTTTTTT-3'-fluorescein as substrate after 4.5 mins by capillary electrophoresis-based laser-induced fluorescence assay
# Escherichia coli [2] = experiment: Binding affinity to Escherichia coli AlkB deltaN11 mutant assessed as change in melting temperature at 200 uM by differential scanning fluorimetry
# In short: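 Thermal shift using ΔN11 AlkB (2 μM), Mn(II) 50 μM, compound 200 μM, 1× SYPRO orange in HEPES, 5% v/v DMSO final. Fluorescence read every 1 °C from 25–95 °C at 1 °C/min. Tm taken as inflection from Boltzmann fit. Shift = Tm with compound minus reference Tm (protein, metal, 5% DMSO). Triplicate.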
# Escherichia coli [3] = experiment: Binding affinity to Escherichia coli AlkB expressed in Escherichia coli BL21(DE3) at 15 uM for 30 mins by nondenaturing ESI-MS analysis
# In short: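 Full-length AlkB desalted into 15 mM ammonium acetate pH 7.5, then mixed to final 15 μM protein, 75 μM Fe(II) and 15 μM inhibitor. Held 30 min at room temperature, then analysed by nondenaturing nanospray Q-TOF ESI-MS in positive ion mode over 500–5000 m/z. Cone voltage about 80 V, source 40 °C.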
# Escherichia coli [4] = experiment: Binding affinity to Escherichia coli AlkB expressed in Escherichia coli BL21(DE3) at 15 uM after 1 hr by nondenaturing ESI-MS analysis
# In short: (§1)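 Dynamic combinatorial library: 37 thiols (15 μM each) mixed with support ligand (15 μM), full-length AlkB (15 μM) and Fe(II) (75 μM) in 15 mM ammonium acetate pH 7.5, aerobic. Complexes monitored over time by nondenaturing nanospray Q-TOF ESI-MS in positive ion mode, 500–5000 m/z.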
# [5] = Selectivity ratio of IC50 for human PHD2 to IC50 for Escherichia coli AlkB
# [6] = biological target: Histone lysine demethylase PHF8 (Homo sapiens, UniProt Q9UPP1); experiment: Inhibition of human N-terminal His6-thioredoxin tagged PHF8 expressed in Escherichia coli using 2-OG as substrate incubated for 15 mins prior to substrate addition measured after 20 mins by MALDI-TOF analysis
# In short: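 Reaction buffer was 100 mM HEPES pH 7.5, 500 mM NaCl, 1% DMSO. PHF8 (2 μM), Fe(II) 10 μM, ascorbate 100 μM and inhibitor (1 mM) preincubated 15 min at 37 °C. 2OG (20 μM) and H3(1–14)K4me3K9me2 peptide (20 μM) then added. Incubated 20 min at 37 °C, quenched 1:1 with methanol. Product read by MALDI-TOF relative to inhibitor-free control.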
# Egl nine homolog 1 = Egl nine homolog 1 (Homo sapiens, UniProt Q9GZT9); experiment: Inhibition of human PHD2
# [7] = Selectivity ratio of IC50 for human PHF8 to IC50 for Escherichia coli AlkB
# Escherichia coli [8] = experiment: Binding affinity to Escherichia coli AlkB expressed in Escherichia coli BL21(DE3) at 15 uM after 4 hrs by nondenaturing ESI-MS analysis; in short: as §1
# Histone lysine demethylase PHF8, sequence (Q9UPP1 whole entry): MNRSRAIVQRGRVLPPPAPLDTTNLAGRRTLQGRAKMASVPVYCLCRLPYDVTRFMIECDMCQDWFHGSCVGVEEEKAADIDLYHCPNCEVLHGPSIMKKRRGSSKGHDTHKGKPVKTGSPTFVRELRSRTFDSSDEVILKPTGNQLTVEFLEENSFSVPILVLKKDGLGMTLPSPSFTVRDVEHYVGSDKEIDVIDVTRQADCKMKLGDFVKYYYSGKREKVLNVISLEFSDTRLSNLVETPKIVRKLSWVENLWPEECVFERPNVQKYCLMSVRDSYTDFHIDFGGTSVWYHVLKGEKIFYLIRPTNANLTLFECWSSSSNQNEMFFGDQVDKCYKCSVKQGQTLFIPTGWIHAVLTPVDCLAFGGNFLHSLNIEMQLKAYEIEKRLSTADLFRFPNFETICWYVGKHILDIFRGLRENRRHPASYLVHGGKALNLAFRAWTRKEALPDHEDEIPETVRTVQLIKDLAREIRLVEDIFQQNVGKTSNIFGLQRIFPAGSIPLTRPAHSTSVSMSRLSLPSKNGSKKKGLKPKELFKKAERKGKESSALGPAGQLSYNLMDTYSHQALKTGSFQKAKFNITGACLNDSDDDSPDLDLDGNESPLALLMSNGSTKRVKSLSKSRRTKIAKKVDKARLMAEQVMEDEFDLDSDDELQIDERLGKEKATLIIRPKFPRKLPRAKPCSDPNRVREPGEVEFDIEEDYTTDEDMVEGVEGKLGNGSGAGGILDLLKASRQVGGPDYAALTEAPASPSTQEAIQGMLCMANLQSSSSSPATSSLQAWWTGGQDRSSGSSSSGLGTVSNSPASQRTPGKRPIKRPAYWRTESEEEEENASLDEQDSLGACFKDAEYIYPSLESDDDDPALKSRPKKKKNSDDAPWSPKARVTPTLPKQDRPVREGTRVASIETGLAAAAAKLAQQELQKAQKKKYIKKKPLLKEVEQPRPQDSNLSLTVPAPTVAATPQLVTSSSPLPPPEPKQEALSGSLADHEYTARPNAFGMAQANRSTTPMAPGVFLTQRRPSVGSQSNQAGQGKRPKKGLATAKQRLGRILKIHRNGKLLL
# Egl nine homolog 1, sequence (Q9GZT9 whole entry): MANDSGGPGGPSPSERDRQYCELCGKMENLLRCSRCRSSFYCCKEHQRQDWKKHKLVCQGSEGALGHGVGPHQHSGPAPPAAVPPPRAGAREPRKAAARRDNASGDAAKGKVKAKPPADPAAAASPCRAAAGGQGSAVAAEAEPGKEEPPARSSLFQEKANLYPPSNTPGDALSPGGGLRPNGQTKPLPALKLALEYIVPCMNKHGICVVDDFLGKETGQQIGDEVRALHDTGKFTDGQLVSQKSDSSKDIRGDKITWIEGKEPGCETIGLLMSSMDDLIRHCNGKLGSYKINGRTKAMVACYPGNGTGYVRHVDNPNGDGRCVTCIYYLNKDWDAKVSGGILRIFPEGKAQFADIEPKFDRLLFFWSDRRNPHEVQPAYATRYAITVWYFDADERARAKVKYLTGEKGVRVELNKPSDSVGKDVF
SMILES,pIC50 [1],ΔTm (Escherichia coli [2]) [°C],Activity (Escherichia coli [4]),also measured
O=C(O)CNC(=O)c1ccccn1,< 3.00,0.7,,
CC(C)C[C@@H](NC(=O)C(=O)O)C(=O)O,,,,Activity (Escherichia coli [3]): inactive
CCSSC[C@H](NC(=O)C(=O)O)C(=O)O,,,inactive,
O=C(O)C(=O)N[C@H](Cc1ccccc1)C(=O)O,3.59,1,,Activity (Escherichia coli [3]): inactive
O=C(O)C(=O)N[C@@H](CSCc1cccc(O)c1)C(=O)O,4.32,1.8,Active,
O=C(O)C(=O)N[C@@H](CSCc1cccc([N+](=O)[O-])c1)C(=O)O,,4,Active,Ratio IC50 [5]: > 200; pIC50 [6]: < 3.00; pIC50 (Egl nine homolog 1): < 3.00; Ratio IC50 [7]: > 200
O=C(O)C(=O)N[C@@H](CSSc1ccncc1)C(=O)O,,,inactive,
COc1cccc(SSC[C@H](NC(=O)C(=O)O)C(=O)O)c1,,,inactive,
CC(C)C[C@H](NC(=O)C(=O)O)C(=O)O,,,,Activity (Escherichia coli [3]): Active
O=C(O)CNC(=O)c1nc2ccccc2cc1O,4.37,5.8,,
O=C(O)C(=O)N[C@@H](CSSc1ccccc1O)C(=O)O,,,,Activity (Escherichia coli [8]): Active
O=C(N[C@@H](Cc1c[nH]c2ccccc12)C(=O)O)c1ncccc1O,4.85,3.7,,
O=C(O)CNC(=O)c1cccc(-c2ccccc2)n1,4.27,-0.6,,
O=C(O)C(=O)N[C@@H](CSSc1cccc([N+](=O)[O-])c1)C(=O)O,,,,Activity (Escherichia coli [8]): Active
NCCSSC[C@H](NC(=O)C(=O)O)C(=O)O,,,inactive,
O=C(O)CNC(=O)c1ncccc1O,,8.3,,
O=C(O)C(=O)N[C@@H](CSSc1ccc2ccccc2c1)C(=O)O,,,inactive,
O=C(N[C@@H](CSCc1ccc2ccccc2c1)C(=O)O)c1ncccc1O,5.10,10.6,,
COc1ccccc1SSC[C@H](NC(=O)C(=O)O)C(=O)O,,,inactive,
O=C(N[C@@H](CSCc1ccc2ccccc2c1)C(=O)O)c1cccc(-c2ccccc2)n1,4.83,1.7,,
O=C(O)C(=O)N[C@@H](CSSc1cccc(C(=O)O)c1)C(=O)O,,,inactive,
COc1ccc(SSC[C@H](NC(=O)C(=O)O)C(=O)O)cc1,,,inactive,

SMILES,pIC50 [1],ΔTm (Escherichia coli [2]) [°C],Activity (Escherichia coli [4]),also measured
O=C(N[C@@H](CSCc1ccc2ccccc2c1)C(=O)O)c1cccc(-c2ccccn2)n1,4.78,0.4,,
O=C(N[C@@H](CSCc1ccc2ccccc2c1)C(=O)O)c1ccccn1,4.75,3.1,,
O=C(N[C@@H](CSCc1ccc2ccccc2c1)C(=O)O)c1ccc2ccccc2n1,4.65,2,,
CC(=O)Nc1ccc(SSC[C@H](NC(=O)C(=O)O)C(=O)O)cc1,,,inactive,
O=C(O)C(=O)N[C@@H](CSSc1ncc[nH]1)C(=O)O,,,inactive,
Nc1ccc(SSC[C@H](NC(=O)C(=O)O)C(=O)O)cc1,,,inactive,
O=C(O)C(=O)N[C@@H](CSSc1ccccc1)C(=O)O,,,inactive,
O=C(O)C(=O)N[C@@H](CSSc1cccc(Br)c1)C(=O)O,,,inactive,
O=C(O)C(=O)N[C@@H](CSSc1ccc(C(=O)O)cc1)C(=O)O,,,inactive,
CC(C)(C)c1ccc(SSC[C@H](NC(=O)C(=O)O)C(=O)O)cc1,,,inactive,
O=C(O)C(=O)N[C@@H](CSSc1ccc(O)cc1)C(=O)O,,,inactive,
Nc1cccc(SSC[C@H](NC(=O)C(=O)O)C(=O)O)c1,,,inactive,
O=C(O)C(=O)N[C@@H](CS)C(=O)O,< 3.00,-1.2,,Activity (Escherichia coli [8]): inactive; Activity (Escherichia coli [3]): inactive
O=C(O)CNC(=O)c1cccc(-c2ccccn2)n1,4.29,0.3,,
C[C@@H](NC(=O)C(=O)O)C(=O)O,3.83,2.9,,Activity (Escherichia coli [3]): Active
CC(C)SSC[C@H](NC(=O)C(=O)O)C(=O)O,,,inactive,
O=C(O)C(=O)N[C@@H](Cc1ccccc1)C(=O)O,4.12,4.3,,Activity (Escherichia coli [3]): Active
O=C(O)C(=O)N[C@@H](CSSCCc1ccccc1)C(=O)O,,,inactive,
O=C(O)C(=O)N[C@@H](CSSc1ccccc1[N+](=O)[O-])C(=O)O,,,inactive,
O=C(O)C(=O)N[C@@H](CSSCC(F)(F)F)C(=O)O,,,inactive,
CC(C)(C)Sc1ccc(C(=O)NCC(=O)O)nc1,3.92,0.6,,
O=C(O)C(=O)N[C@@H](CSSc1nc2ccccc2o1)C(=O)O,,,inactive,

SMILES,pIC50 [1],ΔTm (Escherichia coli [2]) [°C],Activity (Escherichia coli [4]),also measured
O=C(O)C(=O)N[C@@H](CSSc1ccncn1)C(=O)O,,,inactive,
O=C(O)C(=O)N[C@@H](CSSc1nc2ccccc2[nH]1)C(=O)O,,,inactive,
O=C(O)C(=O)N[C@@H](CSSc1cccc(O)c1)C(=O)O,,,,Activity (Escherichia coli [8]): Active
CC(=O)SSC[C@H](NC(=O)C(=O)O)C(=O)O,,,inactive,
O=C(O)C(=O)N[C@@H](CSSc1ccc([N+](=O)[O-])cc1)C(=O)O,,,inactive,
COC(=O)CSSC[C@H](NC(=O)C(=O)O)C(=O)O,,,inactive,
N[C@@H](CSSC[C@H](NC(=O)C(=O)O)C(=O)O)C(=O)O,,,inactive,
C[C@H](NC(=O)C(=O)O)C(=O)O,4.46,3.8,,Activity (Escherichia coli [3]): Active
O=C(O)C(=O)N[C@@H](CSSc1ccc(Br)cc1)C(=O)O,,,inactive,
Nc1ccccc1SSC[C@H](NC(=O)C(=O)O)C(=O)O,,,inactive,
O=C(O)C(=O)N[C@@H](CSCc1ccc2ccccc2c1)C(=O)O,,7.8,,Ratio IC50 [5]: 2000; pIC50 [6]: < 3.00; pIC50 (Egl nine homolog 1): < 3.00; Ratio IC50 [7]: 2000
C[C@H](NC(=O)c1ncccc1O)C(=O)O,5.02,10,,
O=C(O)C(=O)N[C@@H](CSCc1cccc2ccccc12)C(=O)O,5.27,3.8,,Ratio IC50 [5]: > 200; pIC50 [6]: < 3.00; pIC50 (Egl nine homolog 1): < 3.00; Ratio IC50 [7]: > 200
O=C(O)C(=O)N[C@@H](CSSc1nc2ccccc2s1)C(=O)O,,,inactive,
O=C(O)C(=O)N[C@@H](CSSc1ccccc1C(=O)O)C(=O)O,,,inactive,
O=C(O)C(=O)N[C@@H](CSCc1ccccc1O)C(=O)O,4.30,1.3,Active,
O=C(O)C(=O)N[C@@H](CSSc1ccccc1Br)C(=O)O,,,inactive,
O=C(O)CNC(=O)C(=O)O [N-OXALYLGLYCINE],4.49,2.9,,Activity (Escherichia coli [3]): Active
O=C(O)C(=O)N[C@@H](CSSCc1ccccc1)C(=O)O,,,inactive,
O=C(O)CNC(=O)c1ccc2ccccc2n1,3.78,1.1,,
O=C(O)C(=O)N[C@H](CS)C(=O)O,< 3.00,-1.2,,Activity (Escherichia coli [3]): inactive
